Assay outcomes (PubChem BioAssay)
NPY2 pot ag: human NPY-Y2 potentiation or agonism, primary screen | P49146 | activation, % at 3.6 µM | hit rate 0.45% among 220,000 | cells expressing NPY-Y2, potentiator/agonist read-out; in the data active = activation above about 27%;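 note: cells stimulated with NPY near EC25 plus isoproterenol at EC100; 0% = vehicle plus submaximal agonist and 100% = vehicle plus saturating agonist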
NPY-Y2 antag: NPY-Y2 (human) receptor antagonism; hit rate 0.99% among 140,000; P49146; inhibition, % at 2.7 µM; NPY-Y2 expressing cells, antagonist mode; in the data active = inhibition above about 17%;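 note: 0% = vehicle with agonist challenge and 100% = reference antagonist with challenge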
NPY Y1 blocker: blocks the human neuropeptide Y Y1 receptor. HEK293-CNG Y1 cells, membrane potential fluorescence; NPY at EC95, then isoproterenol. inhibition, % at 3.6 µM. hit rate 1% among 200,000. AID 1040;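 active = inhibition above the campaign mean inhibition of all tested compounds plus 3 SD, cut at about 20% in these data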;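 note: 0% = DMSO wells given NPY plus isoproterenol and 100% = isoproterenol alone without NPY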
Target sequence (P25929 whole entry, looked up): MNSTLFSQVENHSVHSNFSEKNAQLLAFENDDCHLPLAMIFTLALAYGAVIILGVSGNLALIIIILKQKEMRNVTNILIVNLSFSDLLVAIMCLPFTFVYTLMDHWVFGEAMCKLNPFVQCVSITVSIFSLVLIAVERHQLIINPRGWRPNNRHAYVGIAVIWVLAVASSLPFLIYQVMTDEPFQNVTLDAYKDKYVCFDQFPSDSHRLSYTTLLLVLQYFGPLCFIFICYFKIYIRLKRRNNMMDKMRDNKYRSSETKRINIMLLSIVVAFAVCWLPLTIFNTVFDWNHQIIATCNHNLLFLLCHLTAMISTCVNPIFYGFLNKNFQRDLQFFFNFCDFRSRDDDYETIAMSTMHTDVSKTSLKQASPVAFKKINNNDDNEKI
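Test system: HEK293 cells co-expressing NPY Y1 receptor and cyclic-nucleotide gated channel; Also added: NPY (25 nM), isoproterenol (1 µM), Ro 20-1724 (25 µM); Compound dosing: one concentration, 3.6 µM, in 0.4% DMSO; Timing: dye 3 h, compound 60 min room temperature, stimulation 45 min; Technique: Membrane-potential fluorescent dye readout.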
NPY1 pot ag: human NPY-Y1 potentiation or agonism, primary screen; P25929; NPY-Y1 expressing cells, potentiator/agonist activation; activation, % at 3.6 µM; hit rate 0.37% among 220,000; in the data active = activation above about 33%, passing the limit was not always enough;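 note: cells stimulated with NPY at EC10 then isoproterenol at EC100; 0% = low agonist plus stimulus and 100% = saturating agonist plus stimulus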
Active calls of the source: *; / = no result given. A selection: hits, their analogues and other compounds. The true share with any hit is near 1.8%.

SMILES | NPY2 pot ag | NPY-Y2 antag | NPY Y1 blocker | NPY1 pot ag
CCN(CC)c1ccc(NC(=O)CN2CCN(S(=O)(=O)c3cc(Cl)ccc3OC)CC2)cc1 | 33* | -2 | -11 | 53*
CC(CCc1ccccc1)NC(=O)/C=C/c1ccc(Cl)cc1 (centres undefined) | -21 | 21* | 32* | -47
COc1ccc(N(C(=O)CCl)C(C(=O)NCCc2ccccc2)c2cccs2)cc1 (centres undefined) | 35* | 2 | 0 | 54*
Cc1nnc(SC(C)C(=O)Nc2ccc(Cl)cn2)n1Cc1ccccc1 (centres undefined) | 1 | 9 | 7 | -3
CCCC(=O)OCCNc1cc(SCCC(=O)OC)c2nonc2c1[N+](=O)[O-] | 5 | 0 | -3 | -9
CC(C)(c1ccccc1)c1ccc(OCC(O)CNC2CCN(Cc3ccccc3)CC2)cc1 (centres undefined) | -8 | / | 21* | -25
CCN(CC)S(=O)(=O)c1cccc(-n2c(O)c(C=Nc3ccccc3C(=O)O)c3ccccc3c2=O)c1 | 74* | / | / | 48*
Cc1ccccc1CSc1nnc(-c2cccs2)n1Cc1ccco1 | -7 | 24* | 23* | -4
CC1(C)Cc2nc(-c3ccccc3)nc(SCC(O)CO)c2CO1 (centres undefined) | 10 | / | / | -7
CCOc1ccc(-c2cc(C(=O)Nc3ccc4c(c3)OCCO4)c3ccccc3n2)cc1 | -12 | 8 | 27* | -8
Cc1c(NC(=O)c2ccc(CN3CCc4ccccc4C3)cc2)c(=O)n(-c2ccccc2)n1C | 14 | 1 | 3 | 8
CCc1nc(N2CCCC(C)C2)c2oc3ccccc3c2n1 (centres undefined) | -23 | 29* | 38* | -25
COC(=O)CSc1nc(N)c2c3c(sc2n1)C(c1ccccc1)SC(c1ccccc1)C3 (centres undefined) | 56* | 0 | -13 | 81*
O=S(=O)(/N=C(/c1ccc(F)cc1)N1CCCCC1)c1ccc(Cl)cc1 | -4 | 3 | -3 | 2
O=C(N/N=C/c1cc2ccccc2[nH]1)c1ccccc1Cl | 0 | / | / | 0
CC(C)(C)[C@H]1C=C(C(N)=O)O[C@@H](OCc2ccc(CO)cc2)C1 | -6 | / | -3 | -4
CCn1c(/C=C/N(C)c2ccccc2)[n+](CC)c2ccc(Cl)cc21 | -3 | 31* | 26* | -25
CCS(=O)(=O)N1Cc2ccccc2CC1C(=O)Nc1nc2ccc(C)cc2s1 (centres undefined) | 31* | -4 | -9 | 46*
CCCn1c(SCC(=O)Nc2cccc(S(=O)(=O)N(C)C)c2)nc2ccccc2c1=O | 1 | / | / | 15
C[C@H](NC(=O)OC(C)(C)C)C(=O)N/N=C/c1ccc2nccnc2c1 | -8 | / | / | 19
Cc1cc(-c2ccco2)n(-c2ccccc2)n1 | 101* | 3 | -15 | 105*
FC(F)Oc1ccc(-c2csc(=Nc3cccnc3)n2CC2CCCO2)cc1 (centres undefined) | -6 | 8 | 9 | -3
O=C(C1CCN(Cc2ccc(F)cc2)CC1)N(CCc1ccccc1)Cc1ccccc1 | -9 | 24* | 21* | -29
COc1ccc(NS(=O)(=O)c2cc(NC(=O)CCSc3ccccc3)ccc2OC)cc1 | 11 | 2 | -5 | 21
CC1=NN(c2ccc(Cl)cc2)C(=O)/C1=C\c1cccn1-c1ccc(S(N)(=O)=O)cc1 | 49* | -6 | -17 | 60*
SMILES | NPY2 pot ag | NPY-Y2 antag | NPY Y1 blocker | NPY1 pot ag
C(=C\c1ccccc1)/CSc1nnc(-c2ccccc2)n1Cc1ccco1 | -21 | 25* | 21* | -33
COC(=O)CSc1nc2ccc(NC(C)=O)cc2s1 | 62* | 2 | -8 | 68*
CCN(NC(=O)C(O)(c1ccc(F)cc1)c1ccc(F)cc1)C(=O)c1ccccc1 | -26 | 25* | 23* | -20
CCCC(c1nnnn1Cc1ccco1)N1CCN(c2cc(Cl)ccc2C)CC1 (centres undefined) | -2 | 27* | 29* | 4
COc1c(Cl)cc(Cl)cc1CNCCNCC(C)O (centres undefined) | -13 | 4 | 1 | 1
CC/C(=N\Nc1ccccc1[N+](=O)[O-])c1ccc(O)cc1 | 47* | / | -12 | 74*
CSc1nc(-c2ccco2)nn1S(=O)(=O)c1ccccc1 | 6 | 7 | 24* | -39
COc1ccccc1-n1c(=O)c(C#N)c(-c2ccc([N+](=O)[O-])cc2)c2cc(C(=O)c3ccccc3O)cnc21 | 49* | / | / | 73*
CCCOc1ccc(Cc2c(Cl)nc(SC)nc2N(C)C)cc1 | -14 | 26* | 22* | -54
Cc1cccc(CSC2=NCCN2C(=O)c2ccc(S(=O)(=O)N(C)C)cc2)c1 | -5 | / | 5 | 16
CC(C)[C@H](Nc1ccc(C(F)(F)F)cc1[N+](=O)[O-])C(=O)O | -12 | / | / | -16
CCNC(=O)COC(=O)c1cccc(Br)c1 | -7 | / | / | 2
